Bioassay records from PubChem BioAssay.
Sampled rows, rich in hits. Any-hit rate of the full collection: about 1.7%.
PP1 counter = counter-screen for PP5 inhibitors: inhibitors of human PP1-alpha; inhibition, % at 6.7 µM; 320,000 tested, 0.9% active; AID 2235; purified PP1alpha, OMFP fluorescence; P62136;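 active = inhibition above the mean inhibition of all tested compounds plus 3 SD, computed separately for each screening campaign, cut at about 15% in these data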
GASC-1 inh = human JMJD2C demethylase inhibition; inhibition, % at 2.35 µM; Q9H3R0; GST-JMJD2C(1-420) H3K9me3 demethylation, DELFIA europium; 330,000 tested, 0.069% active;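 active = more than half of a compound's replicate wells show inhibition beyond 50%, single wells judged on their own value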;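 also: signal counts dimethyl H3K9 product captured on neutravidin plate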
Target sequence (Q9H3R0 1-420 limits assumed): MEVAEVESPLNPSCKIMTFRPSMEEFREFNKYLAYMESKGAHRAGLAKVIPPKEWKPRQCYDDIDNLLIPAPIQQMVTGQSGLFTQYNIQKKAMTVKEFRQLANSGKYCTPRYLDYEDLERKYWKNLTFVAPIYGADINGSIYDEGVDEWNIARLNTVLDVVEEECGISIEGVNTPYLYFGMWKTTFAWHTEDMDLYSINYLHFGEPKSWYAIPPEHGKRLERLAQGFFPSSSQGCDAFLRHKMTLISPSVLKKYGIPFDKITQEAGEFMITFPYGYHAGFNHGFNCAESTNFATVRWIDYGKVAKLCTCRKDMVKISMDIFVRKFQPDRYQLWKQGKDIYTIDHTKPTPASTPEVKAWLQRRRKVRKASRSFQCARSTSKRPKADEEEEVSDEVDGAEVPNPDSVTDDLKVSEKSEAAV
PP5 primary = blocks human protein phosphatase 5 activity; P53041; purified PP5c, OMFP substrate fluorescence; inhibition, % at 6.7 µM; 320,000 tested, 0.18% active;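 active = inhibition above the campaign's mean inhibition across all tested compounds plus 3 SD, cut at about 9.5% in these data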
T cell modulator = T cell immune modulators affecting CD8 T cell-vesicle binding. 2C CD8+ T cell-vesicle binding, flow cytometry; stronger effect = lower value. response (vesicle binding), % at 7 µM. 330,000 tested, 0.068% active. AID 2052;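 active = response, share of CD8 T cells binding vesicles, and their 90th percentile fluorescence all below set limits, cut at about 80% in these data, passing the limit was not always enough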;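 also: values below 100% mean blocked vesicle binding to the CD8+ T cells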
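Benchmarks: naked versus QL9-loaded vesicles / Assay system: purified 2C TCR transgenic mouse naive CD8+ T cells / Technique: high-throughput flow cytometry with anti-B7-1 and anti-CD8 staining / Timing: Cell–vesicle co-incubation 1.5 h at 37 °C, staining 20 min on ice / Read-out: percent CD8+ FL2 mean versus row control / Probe or stimulus: QL9-loaded Drosophila micro-vesicles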
HTR2A ag = agonists of mouse serotonin 5-HT2A receptor (HTR2A); AID 624169; P35363; 360,000 tested, 0.66% active; CHO-K1 mHTR2A beta-arrestin complementation, luminescence; percent of 30 µM serotonin response; activation, % at 7.6 µM;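 active = activation above a run cutoff, the mean activation of all tested compounds plus 3 SD, cut at about 14% in these data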
PP1 inh confirm = human PP1 phosphatase inhibition, confirmation. shares compounds with PP1 counter. purified PP1alpha, OMFP substrate fluorescence. inhibition, % at 6.7 µM. 1,900 tested, 52% active. AID 2358;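 active = mean PP1 inhibition above a set limit taken from the earlier primary screen, cut at about 15% in these data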
PP5 counter = inhibits human PP5 phosphatase in PP1 counter-screen. shares compounds with PP1 counter. purified PP5c, OMFP fluorescence. inhibition, % at 6.7 µM. 1,900 tested, 4% active. AID 2360;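 active = mean PP5 inhibition over triplicate wells above about 9.5% taken from the earlier PP1 screen, limit read from the data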
Each line names hits and unclear results; the compound was inactive in the other large screens (follow-up assays come after a bar, where shown).

CC(=O)Cc1nsc(NC(=O)c2ccc(-c3cccc(Cl)c3)o2)n1	PP1 counter 28.6 | PP1 inh confirm inactive | PP5 counter inactive
Cc1cc(C)c2nc(NNC(=O)c3ccc(S(=O)(=O)N4CCCC(C)C4)cc3)sc2c1 (configuration not stated)	PP1 counter 21.1 | PP1 inh confirm 24.4 | PP5 counter inactive
Cc1ccc(C(=O)Nc2ccc(N3CCN(C(=O)c4ccco4)CC3)cc2)cc1	none
NC(=O)c1nc(-c2ccccc2)c(-c2ccccc2)[nH]c1=O	PP1 counter 19.9 | PP1 inh confirm 15.8 | PP5 counter inactive
CN(Cc1cc([N+](=O)[O-])c2cccnc2c1O)C1CCCCC1	none (no result: HTR2A ag)
COc1ccc(C(=O)NCCc2cnc[nH]2)cc1OC	none
CC(Sc1nnc(C2CC2)n1C1CC1)C(=O)N(C)Cc1cccc(F)c1 (configuration not stated)	none
COC(=O)c1ccc(NC(=O)c2ccc(NC(=O)c3ccco3)cc2)cc1	PP1 counter 30 | PP1 inh confirm 26 | PP5 counter inactive
Cn1c(=O)[nH]c(=O)c2c1nc1n2CC(COc2ccc3ccccc3c2)O1 (configuration not stated)	none
Cc1onc(-c2ccccc2)c1C(=O)NNC(=S)NC(=O)/C=C/c1cccs1	PP1 counter 19 | PP1 inh confirm inactive | PP5 counter inactive
N#Cc1c(SCC(=O)Nc2nc3ccc(Br)cc3s2)sc2c(O)cc(=O)[nH]c12	PP1 counter 18 | PP1 inh confirm inactive | PP5 counter inactive
COc1ccc(C2CC(c3ccc(OC)cc3)n3nc(NC(=O)c4cccs4)nc3N2)cc1 (configuration not stated)	PP1 counter 18 | PP1 inh confirm inactive | PP5 counter inactive
COc1ccc(-c2ccc(-c3noc(-c4ccco4)n3)c(OC)n2)cc1	PP1 counter 16
CS(=O)(=O)N(CC(=O)N1CCc2ccccc2C1)Cc1ccc(F)cc1	none (no result: PP1 counter, PP5 primary)
Cc1cc(C)c2nc(N3C(=O)C(O)=C(C(=O)c4ccco4)C3c3ccc(O)cc3)sc2c1 (configuration not stated)	PP1 counter 34 | PP1 inh confirm 30 | PP5 counter inactive
O=C(COC(=O)CCC(=O)N1CCOCC1)Nc1ccc(Br)cc1Br	none (no result: PP1 counter, PP5 primary)
COc1ccccc1CNC(=O)C(=O)NCC1OCCN1S(=O)(=O)c1cccs1 (configuration not stated)	none
Oc1ccccc1N=N/C(=N/Nc1ccccc1O)c1ccccc1	GASC-1 inh inconclusive
Cc1ccc(-c2[nH]n3c(=O)c4c(nc3c2C)CCCC4)cc1	none
CC(C)Cn1cnc2c(c(-c3ccccc3)c(-c3ccccc3)n2Cc2ccco2)c1=N	none
Cc1c(CCC(=O)NCCCn2ccnc2)c(=O)oc2c(C)c3oc4c(c3cc12)CCCC4	none
O=C(CSc1nc(=O)[nH]c2c1CCCC2)Nc1ccc(F)cc1F	none
O=c1c2ccccc2nc(-c2ccc(Cl)cc2Cl)n1O	none
Cc1noc(C)c1C(=O)Nc1ccccc1C(=O)NCCc1ccccc1	PP1 counter 20.7 | PP1 inh confirm inactive | PP5 counter inactive
CC(=O)C1=C(O)C(=O)N(c2ccc(Br)cc2)C1c1ccc(Cl)cc1 (configuration not stated)	PP1 counter 27.8 | PP1 inh confirm 20.6 | PP5 counter inactive
CCCSc1nnc(NC(=O)CSc2sc3c(O)cc(=O)[nH]c3c2C#N)s1	none
CCC(C)(C)c1ccc(OCCCC[n+]2ccc(C)cc2)c(C(C)(C)CC)c1	PP1 counter 21 (no result: HTR2A ag) | PP1 inh confirm inactive | PP5 counter inactive
Cc1cccc(NC(=O)COC(=O)c2ccc(C)c(S(=O)(=O)N3CCCCC3)c2)c1	none
NC1C2CN(c3nc4c(cc3F)c(=O)c(C(=O)O)cn4-c3ccc(F)cc3F)CC12 (configuration not stated)	PP1 counter 19.9 | PP1 inh confirm inactive | PP5 counter inactive
O=[N+]([O-])c1cc(Br)c(O)c(/C=N/Nc2nnnn2-c2cccc3ccccc23)c1	PP1 counter 21 | PP1 inh confirm 23 | PP5 counter inactive
COc1cc(/C=C/C(=O)O)ccc1O	none
COc1ccc(C2C(C(C)=O)=C(O)C(=O)N2c2ccc(Br)cc2)cc1 (configuration not stated)	PP1 counter 18.1 | PP1 inh confirm 16.8 | PP5 counter inactive
CSc1ccccc1NC(=O)Cn1ccsc1=N	none
O=C(/C=C/c1ccc(F)cc1)NC(=S)NNC(=O)[C@H]1C[C@@H]1c1ccccc1	PP1 counter 18 | PP1 inh confirm inactive | PP5 counter inactive
O=c1cc(-c2ccc([N+](=O)[O-])cc2)nc2cc(-c3ccc(F)cc3)[nH]n12	PP1 counter 35 | PP1 inh confirm 34 | PP5 counter inactive
CCOc1ccc(S(=O)(=O)N2CCOCC2)cc1NC(=O)CCN1C(=O)NC2(CCCC2)C1=O	none (no result: PP1 counter, GASC-1 inh, PP5 primary, T cell modulator)
COc1ccc(N2CCN(C(CNC(=O)COc3ccccc3)c3ccco3)CC2)cc1 (configuration not stated)	none
O=C(COc1ccccc1)N/N=C/c1sc(=O)n(Cc2cccc(C(=O)O)c2)c1Cl	none
O=C(O)C1C2CCC(O2)C1C(=O)NCc1ccncc1 (configuration not stated)	PP1 counter 20, PP5 primary 37 | PP1 inh confirm 15 | PP5 counter 26
CC(Oc1ccccc1)C(=O)N=Nc1c(O)[nH]c2ccc(Br)cc12 (configuration not stated)	PP1 counter 18 | PP1 inh confirm inactive | PP5 counter inactive
CCCCCCN(C(=O)CCCCCN1C(=O)NC(c2ccc(-c3ccccc3)cc2)C(C(=O)OCc2ccccc2)=C1C)C(C(=O)NCCCC)c1ccccn1 (configuration not stated)	none (no result: PP1 counter, PP5 primary, T cell modulator, HTR2A ag)
CC(C)COC(=O)c1ccc(NC(=O)C2C3CCC(C3)C2C(=O)O)cc1 (configuration not stated)	none
CC1(c2ccccc2)NC(=O)N(CC(=O)Nc2nc(-c3ccccn3)cs2)C1=O (configuration not stated)	none
CNc1nc(NCC2CCCCC2)c2sccc2n1	none (no result: PP1 counter, GASC-1 inh, PP5 primary, T cell modulator)
COc1ccccc1C(=O)COC(=O)Cn1nc(C)c([N+](=O)[O-])c1C	none
Cc1ccc2nc3c(c(Nc4cccc(O)c4)c2c1)CCC3	none
